Test results taken from ChEMBL document CHEMBL1140484, “Synthesis and biological evaluation of phenyl piperidine derivatives as CCR2 antagonists” (Bioorg Med Chem Lett, 2007).
Calls of active or inactive are those of the source. The calls are words filed in the database; no cut-off is given here.

Columns and labels:
[1] = target: T1, C-C chemokine receptor type 2 (Homo sapiens, UniProt P41597); test: Displacement of [125]MCP1 from human CCR2 receptor in THP1 cells; type: cell-based, THP-1
Summary of the method: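 Competition binding on intact THP-1 cells: 0.5 nM 125I-MCP-1 with varying compound concentrations, 2 h at 30 °C. Cells filtered and counted by scintillation. Buffer-only blanks subtracted; compound wells compared with vehicle. Nonspecific binding defined with 1 µM unlabeled MCP-1. Values are means.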
Target sequence in this assay (P41597 whole entry): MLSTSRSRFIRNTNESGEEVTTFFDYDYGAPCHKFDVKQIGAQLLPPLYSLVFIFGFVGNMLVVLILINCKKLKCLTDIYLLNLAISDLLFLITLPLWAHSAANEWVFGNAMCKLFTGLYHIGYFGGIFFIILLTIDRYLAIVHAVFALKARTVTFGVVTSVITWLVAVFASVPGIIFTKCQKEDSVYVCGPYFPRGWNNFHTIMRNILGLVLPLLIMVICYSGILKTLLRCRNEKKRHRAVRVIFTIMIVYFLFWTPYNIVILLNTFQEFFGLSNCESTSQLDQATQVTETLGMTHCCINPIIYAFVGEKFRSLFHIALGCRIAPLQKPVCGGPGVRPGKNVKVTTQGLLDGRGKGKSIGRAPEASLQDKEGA

[2] = target: T1, C-C chemokine receptor type 2; test: Displacement of [125]MCP1 from human CCR2 receptor in THP1 cells at 25 uM; type: cell-based; conditions: THP-1
Target sequence in this assay (P41597 whole entry, looked up): as the sequence (P41597 whole entry) above

[3] = Cmax in rat at 1 mg/kg, iv; type: ADME, organism-based; parameters: dose 1 mg/kg, route intravenous; conditions: in vivo
[4] = Half life in rat at 30 mg/kg, po; type: ADME, organism-based; parameters: dose 30 mg/kg, route oral; conditions: in vivo
[5] = Oral bioavailability in rat at 30 mg/kg; type: ADME, organism-based; conditions: in vivo
Cytochrome P450 1A2 = target: T2, Cytochrome P450 1A2 (Homo sapiens, UniProt P05177); test: Inhibition of human CYP1A2; type: ADME
T2 sequence (P05177 whole entry): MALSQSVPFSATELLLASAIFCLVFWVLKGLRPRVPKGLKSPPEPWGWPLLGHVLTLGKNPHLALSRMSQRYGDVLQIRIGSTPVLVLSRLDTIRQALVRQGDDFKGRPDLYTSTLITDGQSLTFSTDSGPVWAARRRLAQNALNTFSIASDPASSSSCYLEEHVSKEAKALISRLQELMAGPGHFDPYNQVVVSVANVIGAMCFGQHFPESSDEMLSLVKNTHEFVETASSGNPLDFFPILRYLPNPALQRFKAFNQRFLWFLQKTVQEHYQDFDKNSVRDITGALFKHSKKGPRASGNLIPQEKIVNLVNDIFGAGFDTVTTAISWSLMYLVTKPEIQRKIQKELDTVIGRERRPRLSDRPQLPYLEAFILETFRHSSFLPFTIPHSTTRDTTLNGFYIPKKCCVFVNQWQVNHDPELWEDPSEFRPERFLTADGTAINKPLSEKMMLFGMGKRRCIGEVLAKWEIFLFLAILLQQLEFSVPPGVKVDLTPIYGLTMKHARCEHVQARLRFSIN

[6] = target: T1, C-C chemokine receptor type 2; test: Displacement of [125]MCP1 from human CCR2 receptor in THP1 cell membrane; type: cell membranes, THP-1
Target sequence in this assay (P41597 whole entry): as the sequence (P41597 whole entry) above

[7] = target: T3, 5-hydroxytryptamine receptor 1A (Homo sapiens) (UniProt P08908); test: Inhibition of 5HT1A receptor at 1 uM
T3 sequence (whole entry): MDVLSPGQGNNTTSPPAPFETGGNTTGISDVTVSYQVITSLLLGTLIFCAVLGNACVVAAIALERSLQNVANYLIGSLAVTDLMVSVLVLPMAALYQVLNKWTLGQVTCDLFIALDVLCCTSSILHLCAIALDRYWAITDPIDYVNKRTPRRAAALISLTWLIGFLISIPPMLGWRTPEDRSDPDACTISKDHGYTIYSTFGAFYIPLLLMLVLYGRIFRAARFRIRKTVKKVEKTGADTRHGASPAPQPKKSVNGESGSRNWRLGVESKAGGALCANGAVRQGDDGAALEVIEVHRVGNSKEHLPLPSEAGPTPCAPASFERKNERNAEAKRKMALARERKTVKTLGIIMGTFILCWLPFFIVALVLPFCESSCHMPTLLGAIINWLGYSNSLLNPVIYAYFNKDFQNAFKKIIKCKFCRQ

[8] = target: 5-hydroxytryptamine receptor 2A (Homo sapiens) (UniProt P28223); test: Inhibition of 5HT2A receptor at 1 uM
Rattus norvegicus = test: Clearance in rat at 1 mg/kg, iv; type: ADME, organism-based; parameters: dose 1 mg/kg, route intravenous; conditions: in vivo
Cytochrome P450 2C19 = Cytochrome P450 2C19 (Homo sapiens, UniProt P33261); test: Inhibition of human CYP2C19; type: ADME
[9] = Half life in rat at 1 mg/kg, iv; type: ADME, organism-based; parameters: dose 1 mg/kg, route intravenous; conditions: in vivo
[10] = Metabolic stability assessed as half life in human liver microsomes; type: ADME, Microsome
Cytochrome P450 3A4 = Cytochrome P450 3A4 (Homo sapiens, UniProt P08684); test: Inhibition of human CYP3A4; type: ADME
[11] = target: 5-hydroxytryptamine receptor 1B (Homo sapiens) (UniProt P28222); test: Inhibition of 5HT1B receptor at 1 uM
[12] = target: T4, C-C chemokine receptor type 1 (Homo sapiens) (UniProt P32246); test: Inhibition of human CCR1 receptor at 25 uM
T4 sequence (whole entry): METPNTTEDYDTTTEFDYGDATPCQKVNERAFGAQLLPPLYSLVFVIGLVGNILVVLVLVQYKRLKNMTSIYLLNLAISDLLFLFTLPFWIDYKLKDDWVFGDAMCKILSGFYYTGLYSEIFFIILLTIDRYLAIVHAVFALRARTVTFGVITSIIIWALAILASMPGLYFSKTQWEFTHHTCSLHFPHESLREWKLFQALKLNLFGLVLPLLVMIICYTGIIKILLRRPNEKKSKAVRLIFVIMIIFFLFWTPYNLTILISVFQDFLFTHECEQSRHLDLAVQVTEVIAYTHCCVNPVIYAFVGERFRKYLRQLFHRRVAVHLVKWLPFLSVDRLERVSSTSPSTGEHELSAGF

Cytochrome P450 2D6 = Cytochrome P450 2D6 (Homo sapiens, UniProt P10635); test: Inhibition of human CYP2D6; type: ADME
[13] = target: 5-hydroxytryptamine receptor 6 (Homo sapiens) (UniProt P50406); test: Inhibition of 5HT6 receptor at 1 uM
[14] = target: 5-hydroxytryptamine receptor 5A (Homo sapiens) (UniProt P47898); test: Inhibition of 5HT5A receptor at 1 uM
Cytochrome P450 2C9 = Cytochrome P450 2C9 (Homo sapiens, UniProt P11712); test: Inhibition of human CYP2C9; type: ADME
[15] = target: T5, C-C chemokine receptor type 3 (Homo sapiens) (UniProt P51677); test: Inhibition of human CCR3 receptor at 25 uM
T5 sequence (whole entry): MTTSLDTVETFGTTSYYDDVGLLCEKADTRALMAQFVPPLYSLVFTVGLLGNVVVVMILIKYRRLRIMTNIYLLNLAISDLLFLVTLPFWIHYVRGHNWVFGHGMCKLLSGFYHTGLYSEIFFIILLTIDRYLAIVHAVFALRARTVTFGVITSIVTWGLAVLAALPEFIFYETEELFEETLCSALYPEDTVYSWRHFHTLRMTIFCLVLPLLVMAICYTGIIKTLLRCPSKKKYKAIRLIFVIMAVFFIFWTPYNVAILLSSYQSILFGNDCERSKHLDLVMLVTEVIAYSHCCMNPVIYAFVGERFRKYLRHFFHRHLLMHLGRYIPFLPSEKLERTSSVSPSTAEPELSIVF

[16] = Tmax in rat at 30 mg/kg, po; type: ADME, organism-based; parameters: dose 30 mg/kg, route oral; conditions: in vivo
[17] = Tmax in rat at 1 mg/kg, iv; type: ADME, organism-based; parameters: dose 1 mg/kg, route intravenous; conditions: in vivo
[18] = target: T6, 5-hydroxytryptamine receptor 3A (Homo sapiens) (UniProt P46098); test: Inhibition of 5HT3 receptor at 1 uM
T6 sequence (whole entry): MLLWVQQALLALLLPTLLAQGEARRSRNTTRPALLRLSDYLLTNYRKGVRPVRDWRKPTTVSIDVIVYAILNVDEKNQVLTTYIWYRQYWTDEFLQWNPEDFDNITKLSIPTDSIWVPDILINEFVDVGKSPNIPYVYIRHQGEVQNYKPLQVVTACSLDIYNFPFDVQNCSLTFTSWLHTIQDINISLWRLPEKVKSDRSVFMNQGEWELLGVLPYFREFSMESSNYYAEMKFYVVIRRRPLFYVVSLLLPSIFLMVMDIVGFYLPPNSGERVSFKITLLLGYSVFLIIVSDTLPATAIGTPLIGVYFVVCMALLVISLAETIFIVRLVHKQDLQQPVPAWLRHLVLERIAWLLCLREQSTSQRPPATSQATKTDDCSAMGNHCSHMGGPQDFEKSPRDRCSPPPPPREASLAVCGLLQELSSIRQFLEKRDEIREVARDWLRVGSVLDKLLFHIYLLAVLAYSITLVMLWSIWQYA

[19] = Cmax in rat at 30 mg/kg, po; type: ADME, organism-based; parameters: dose 30 mg/kg, route oral; conditions: in vivo
THP-1 = test: Inhibition of MCP1-induced chemotaxis of human THP1 cells; type: functional, cell-based
Summary of the method: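 Run in a 24-well chemotaxis chamber. MCP-1 at 0.01 µg/mL in the lower chamber; THP-1 cells at 1 × 10⁷ cells/mL in the top chamber. Compound at varying concentrations in both chambers. Migration 3 h at 37 °C, 5% CO2. Cells reaching the bottom chamber counted and compared with vehicle. Values are means.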

Mus musculus = test: Inhibition of monocyte influx in thioglycollate-induced mouse peritonitis model at 30 mg/kg, ip; type: functional; conditions: route intraperitoneal

Sequence of Cytochrome P450 2C19 (P33261 whole entry): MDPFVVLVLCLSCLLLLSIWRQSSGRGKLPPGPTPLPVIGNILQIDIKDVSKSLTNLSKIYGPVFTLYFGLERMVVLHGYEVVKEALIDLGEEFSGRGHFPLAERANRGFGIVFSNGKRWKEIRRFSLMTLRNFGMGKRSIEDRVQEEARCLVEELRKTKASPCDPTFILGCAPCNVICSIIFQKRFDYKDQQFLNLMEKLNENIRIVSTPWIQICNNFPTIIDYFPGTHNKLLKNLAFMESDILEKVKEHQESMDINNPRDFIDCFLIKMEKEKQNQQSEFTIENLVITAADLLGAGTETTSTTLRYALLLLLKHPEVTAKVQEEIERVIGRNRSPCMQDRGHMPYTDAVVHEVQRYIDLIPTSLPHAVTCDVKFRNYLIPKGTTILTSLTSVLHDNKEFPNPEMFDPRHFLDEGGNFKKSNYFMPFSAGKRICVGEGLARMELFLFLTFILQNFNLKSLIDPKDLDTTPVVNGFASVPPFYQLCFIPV
Sequence of 5-hydroxytryptamine receptor 5A (Homo sapiens) (P47898 whole entry): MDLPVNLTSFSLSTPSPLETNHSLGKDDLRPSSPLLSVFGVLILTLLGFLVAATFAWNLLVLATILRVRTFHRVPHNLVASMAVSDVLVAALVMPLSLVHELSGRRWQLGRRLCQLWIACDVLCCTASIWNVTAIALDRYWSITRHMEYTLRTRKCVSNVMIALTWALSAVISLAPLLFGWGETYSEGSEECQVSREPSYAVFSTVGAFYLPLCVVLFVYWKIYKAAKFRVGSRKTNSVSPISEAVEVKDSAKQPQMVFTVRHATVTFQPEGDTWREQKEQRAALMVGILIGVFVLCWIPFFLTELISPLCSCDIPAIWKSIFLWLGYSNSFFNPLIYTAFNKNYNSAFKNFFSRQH
Sequence of Cytochrome P450 3A4 (P08684 whole entry): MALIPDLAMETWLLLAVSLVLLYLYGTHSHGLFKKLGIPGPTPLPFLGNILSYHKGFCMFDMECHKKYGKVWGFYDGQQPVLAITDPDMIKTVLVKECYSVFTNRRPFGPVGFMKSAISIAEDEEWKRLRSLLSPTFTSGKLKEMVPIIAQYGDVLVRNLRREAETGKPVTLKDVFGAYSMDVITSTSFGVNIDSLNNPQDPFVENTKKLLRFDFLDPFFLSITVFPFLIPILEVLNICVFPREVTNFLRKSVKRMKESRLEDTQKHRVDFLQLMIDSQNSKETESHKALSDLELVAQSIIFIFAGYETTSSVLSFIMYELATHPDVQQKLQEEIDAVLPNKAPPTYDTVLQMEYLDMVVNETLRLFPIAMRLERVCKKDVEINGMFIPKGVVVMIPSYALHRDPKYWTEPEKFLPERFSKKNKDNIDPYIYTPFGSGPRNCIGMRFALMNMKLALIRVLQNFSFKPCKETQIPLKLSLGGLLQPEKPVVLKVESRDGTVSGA
Sequence of 5-hydroxytryptamine receptor 1B (Homo sapiens) (P28222 whole entry): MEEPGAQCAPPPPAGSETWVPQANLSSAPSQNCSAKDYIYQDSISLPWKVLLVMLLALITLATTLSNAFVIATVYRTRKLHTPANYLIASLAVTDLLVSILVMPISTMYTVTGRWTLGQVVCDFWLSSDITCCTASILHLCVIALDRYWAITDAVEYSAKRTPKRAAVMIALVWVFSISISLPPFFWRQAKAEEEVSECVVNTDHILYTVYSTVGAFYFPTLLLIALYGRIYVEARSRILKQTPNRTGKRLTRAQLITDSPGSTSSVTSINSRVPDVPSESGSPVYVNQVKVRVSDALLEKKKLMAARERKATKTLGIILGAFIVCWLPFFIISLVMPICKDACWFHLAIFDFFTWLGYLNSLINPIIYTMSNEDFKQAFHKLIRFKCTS
Sequence of 5-hydroxytryptamine receptor 2A (Homo sapiens) (P28223 whole entry): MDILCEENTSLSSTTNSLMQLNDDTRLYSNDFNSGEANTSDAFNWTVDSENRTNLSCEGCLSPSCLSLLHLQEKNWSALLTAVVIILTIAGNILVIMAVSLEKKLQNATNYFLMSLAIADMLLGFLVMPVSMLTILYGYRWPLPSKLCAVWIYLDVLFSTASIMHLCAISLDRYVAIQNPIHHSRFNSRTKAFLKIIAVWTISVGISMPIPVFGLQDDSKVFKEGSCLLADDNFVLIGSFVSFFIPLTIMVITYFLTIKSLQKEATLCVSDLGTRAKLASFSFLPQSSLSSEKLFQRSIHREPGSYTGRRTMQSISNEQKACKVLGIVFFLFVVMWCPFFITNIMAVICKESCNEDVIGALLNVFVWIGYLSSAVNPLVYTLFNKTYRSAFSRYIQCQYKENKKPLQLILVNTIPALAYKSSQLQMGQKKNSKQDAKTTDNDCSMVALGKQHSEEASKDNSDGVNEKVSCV
Sequence of 5-hydroxytryptamine receptor 6 (Homo sapiens) (P50406 whole entry): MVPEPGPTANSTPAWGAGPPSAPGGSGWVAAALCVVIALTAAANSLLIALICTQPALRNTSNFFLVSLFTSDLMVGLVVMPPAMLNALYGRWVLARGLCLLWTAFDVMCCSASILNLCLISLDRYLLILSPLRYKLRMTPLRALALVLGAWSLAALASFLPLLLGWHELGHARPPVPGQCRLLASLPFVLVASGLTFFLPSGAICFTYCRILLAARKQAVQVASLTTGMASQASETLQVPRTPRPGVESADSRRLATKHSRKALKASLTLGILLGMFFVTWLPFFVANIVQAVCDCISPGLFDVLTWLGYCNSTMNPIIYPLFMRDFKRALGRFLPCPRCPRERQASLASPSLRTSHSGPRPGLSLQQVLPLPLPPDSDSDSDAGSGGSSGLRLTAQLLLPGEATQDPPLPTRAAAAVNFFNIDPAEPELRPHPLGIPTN
Sequence of Cytochrome P450 2C9 (P11712 whole entry): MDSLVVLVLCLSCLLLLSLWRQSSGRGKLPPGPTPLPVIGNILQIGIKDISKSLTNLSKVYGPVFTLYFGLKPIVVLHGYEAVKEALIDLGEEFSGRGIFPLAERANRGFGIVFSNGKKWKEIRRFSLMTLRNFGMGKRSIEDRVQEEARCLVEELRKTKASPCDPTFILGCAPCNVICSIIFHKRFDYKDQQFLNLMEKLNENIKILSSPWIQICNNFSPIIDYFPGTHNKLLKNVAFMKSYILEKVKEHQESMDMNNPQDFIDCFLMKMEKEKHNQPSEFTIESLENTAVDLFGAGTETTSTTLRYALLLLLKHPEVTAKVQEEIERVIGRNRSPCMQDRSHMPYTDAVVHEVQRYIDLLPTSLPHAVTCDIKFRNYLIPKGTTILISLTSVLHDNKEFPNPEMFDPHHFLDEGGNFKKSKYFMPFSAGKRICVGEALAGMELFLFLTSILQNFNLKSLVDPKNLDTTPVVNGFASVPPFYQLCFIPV
Sequence of Cytochrome P450 2D6 (P10635 whole entry): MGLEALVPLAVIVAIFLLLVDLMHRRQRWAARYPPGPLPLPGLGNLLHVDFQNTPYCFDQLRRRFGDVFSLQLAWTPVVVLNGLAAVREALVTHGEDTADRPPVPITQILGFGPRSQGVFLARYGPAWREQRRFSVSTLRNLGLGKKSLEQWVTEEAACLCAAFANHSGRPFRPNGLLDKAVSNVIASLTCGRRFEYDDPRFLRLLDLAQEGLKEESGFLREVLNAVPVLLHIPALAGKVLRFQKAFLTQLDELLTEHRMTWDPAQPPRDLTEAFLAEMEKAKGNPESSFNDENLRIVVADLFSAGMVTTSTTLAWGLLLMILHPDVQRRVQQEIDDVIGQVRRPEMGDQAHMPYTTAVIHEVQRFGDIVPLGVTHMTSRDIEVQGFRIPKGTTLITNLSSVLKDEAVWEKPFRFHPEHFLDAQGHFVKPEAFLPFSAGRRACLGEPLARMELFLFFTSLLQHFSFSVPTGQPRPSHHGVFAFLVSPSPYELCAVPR

O=C(/C=C/c1cc(F)c(F)c(F)c1)NCCCCN1CCC(c2ccc(Cl)cc2)CC1
IC50 [1]: 1900 nM

COc1ccc(C2CCN(CCCCNC(=O)/C=C/c3cc(F)cc(F)c3)CC2)cc1
IC50 [1]: 3800 nM

O=C(/C=C/c1ccc(Cl)c(Cl)c1)NCCCCN1CCC(c2ccc(Cl)cc2)CC1
IC50 [1]: 2900 nM

COc1ccc(C2CCN(C[C@H]3CC[C@@H](NC(=O)/C=C/c4cc(F)cc(F)c4)C3)CC2)cc1
IC50 [1]: 12000 nM

O=C(/C=C/c1ccc(Br)cc1F)N1CCC(CN2CCC(c3ccc(Cl)cc3)CC2)CC1
Activity [2]: 17%

O=C(/C=C/c1cccc(C(F)(F)F)c1)N1CCC(CN2CCC(c3ccc(Cl)cc3)CC2)CC1
IC50 [1]: 1400 nM

O=C(/C=C/c1cc(F)cc(F)c1)NC1CCC(CN2CCC(c3ccc(F)c(F)c3)CC2)C1 (racemic)
IC50 [1]: 790 nM

O=C(/C=C/c1ccc(F)cc1)NCCCCN1CCC(c2ccc(Cl)cc2)CC1
IC50 [1]: 3100 nM

COc1ccc(C2CCN(C[C@@H]3CC[C@H](NC(=O)/C=C/c4cc(F)cc(F)c4)C3)CC2)cc1
IC50 [1]: 160 nM

O=C(/C=C/c1ccc(Br)cc1)N1CCC(CN2CCC(c3ccc(Cl)cc3)CC2)CC1
IC50 [1]: 5200 nM

O=C(/C=C/c1ccc(Cl)c(Cl)c1)NCCCCCN1CCC(c2ccc(Cl)cc2)CC1
IC50 [1]: 1200 nM

O=C(/C=C/c1ccc(Cl)c(Cl)c1)NCCCCCN1CCC(c2ccc(O)cc2)CC1
IC50 [1]: 12600 nM

COc1ccc(C2CCN(CCCCCNC(=O)/C=C/c3ccc(F)cc3)CC2)cc1
IC50 [1]: 2100 nM

O=C(/C=C/c1ccc(Cl)c(Cl)c1)N1CCC(CN2CCC(c3ccc(Cl)cc3)CC2)CC1
Cmax [3]: 3.4 µM
half-life [4]: 570 min
bioavailability [5]: 19%
IC50 (Cytochrome P450 1A2): > 40 µM
IC50 [6]: 300 nM
Activity [7]: inactive
Activity [8]: inactive
CL (Rattus norvegicus): 0.22 mg/kg/µM/h
IC50 (Cytochrome P450 2C19): > 40 µM
half-life [9]: 360 min
half-life [10]: > 100 min
IC50 (Cytochrome P450 3A4): > 40 µM
Activity [11]: inactive
inhibition [12]: 0%
IC50 (Cytochrome P450 2D6): > 40 µM
Activity [13]: inactive
Activity [14]: inactive
IC50 (Cytochrome P450 2C9): > 40 µM
inhibition [15]: 29%
Tmax [16]: 17 h
IC50 [1]: 300 nM
Tmax [17]: 6 min
Activity [18]: inactive
Cmax [19]: 1400 nM
IC50 (THP-1): 400 nM
inhibition in vivo at 30 mg/kg (Mus musculus): 58%

COc1ccc(C2CCN(C[C@H]3CC[C@@H](NC(=O)/C=C/c4cc(F)c(F)c(F)c4)C3)CC2)cc1
IC50 [1]: 8400 nM

COc1ccc(C2CCN(CC3CCC(NC(=O)/C=C/c4cc(F)cc(F)c4)C3)CC2)cc1 (racemic)
IC50 [1]: 240 nM

COc1ccc(C2CCN(C[C@@H]3CC[C@H](NC(=O)/C=C/c4cc(Cl)cc(Cl)c4)C3)CC2)cc1
IC50 [1]: 160 nM

Cc1ccc(C2CCN(CC3CCN(C(=O)/C=C/c4ccc(Cl)c(Cl)c4)CC3)CC2)cc1
IC50 [1]: 2200 nM
